Source: ChEMBL document CHEMBL1649436, “Antiviral activity of MK-4965, a novel nonnucleoside reverse transcriptase inhibitor” (Antimicrob Agents Chemother, 2009)

What was measured:
[1] = system: Human immunodeficiency virus 1; assay: Ratio of EC95 for HIV1 isolate R8 harboring reverse transcriptase Y181C mutant in presence of 50% human serum to EC95 for HIV1 isolate R8 harboring wild type reverse transcriptase in presence of 50% human serum; format: functional
How it was run: (§1)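 Ratios of EC95 values from the MT-4 multiple-cycle assay: R8 variants infected 24 h at low MOI, then reseeded in RPMI 1640 with 10% FBS or 50% type AB human serum with threefold dilutions (833–0.32 nM) for 72 h; p24 by AlphaScreen; EC95 = lowest concentration cutting p24 ≥95% versus untreated controls.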

[2] = system: Human immunodeficiency virus 1; assay: Antiviral activity against HIV1 clade B harboring mutant reverse transcriptase relative to HIV1 CNDO with wild type reverse transcriptase; format: functional
[3] = Cytotoxicity against human SupT1 cells after 24 to 72 hrs by alamar blue assay; format: cell-based; settings: SUP-T1
How it was run: (§2)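 Cytotoxicity measured with Alamar blue after incubation at 37°C in 5% CO2 for 24, 48 or 72 h, in stationary and activated primary cells (CD4 cells, monocytes, PBMC, macrophages) and proliferating lines (MT4, SupT1, HL60).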

[4] = system: Human immunodeficiency virus 1; assay: Antiviral activity against HIV1 isolate R8 harboring reverse transcriptase Y188L mutant relative to drug-sensitive HIV1 CNDO; format: functional
How it was run: (§3)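 Single-cycle PhenoScreen assay run by Monogram Biosciences, using viruses carrying RT sequences from clinical isolates, subtypes/CRFs or PI/NRTI-resistant clade B viruses; nine serial drug concentrations; activity expressed relative to drug-sensitive reference strain CNDO (protease and RT from NL4-3), with multidrug-resistant MDRC4 as assay-performance control.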

[5] = system: Human immunodeficiency virus 1; assay: Antiviral activity against HIV1 isolate R8 harboring reverse transcriptase K103N and G190A mutant relative to drug-sensitive HIV1 CNDO; format: functional; how it was run: as §3
MT4 = assay: Cytotoxicity against human MT4 cells after 24 to 72 hrs by alamar blue assay; format: cell-based; how it was run: as §2
[6] = system: Human immunodeficiency virus 1; assay: Antiviral activity against HIV1 CRF17_BF harboring mutant reverse transcriptase relative to HIV1 CNDO with wild type reverse transcriptase; format: functional; how it was run: as §3
Plasma = assay: Plasma protein binding in HIV1 infected patient; format: ADME, cell-free; settings: human
[7] = system: Human immunodeficiency virus 1; assay: Antiviral activity against NRTI-, PI-resistant HIV1 harboring mutant reverse transcriptase relative to HIV1 CNDO with wild type reverse transcriptase; format: functional; how it was run: as §3
[8] = Cytotoxicity against activated human macrophage after 24 to 72 hrs by alamar blue assay; format: cell-based; how it was run: as §2
[9] = system: Human immunodeficiency virus 1; assay: Antiviral activity against HIV1 clade H harboring mutant reverse transcriptase relative to HIV1 CNDO with wild type reverse transcriptase; format: functional
[10] = system: Human immunodeficiency virus 1; assay: Selectivity ratio of IC50 for HIV1 isolate R8 reverse transcriptase K103N mutant to IC50 for HIV1 isolate R8 reverse transcriptase
[11] = system: Human immunodeficiency virus 1; assay: Antiviral activity against HIV1 isolate R8 harboring reverse transcriptase K103N mutant infected in human MT4 cells assessed as inhibition of viral replication after 72 hrs in presence of 50% human serum; format: functional; settings: Human immunodeficiency virus 1, isolate R8, MT4, 72 h
How it was run: (§4)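 Multiple-cycle assay: MT-4 cells (2.5 × 10^5) infected with R8-based virus at low MOI, no inhibitor, 24 h at 37°C, 5% CO2; washed, reseeded at 5 × 10^4 cells in RPMI 1640 with 10% FBS or 50% type AB human serum; threefold serial dilutions from 833 nM to 0.32 nM; 72 h; p24 in medium by AlphaScreen; EC95 = lowest concentration giving ≥95% p24 reduction versus untreated.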

[12] = Cytotoxicity against activated human CD4+ T cells after 24 to 72 hrs by alamar blue assay; format: cell-based; settings: T-cell; how it was run: as §2
[13] = Cytotoxicity against activated human monocyte after 24 to 72 hrs by alamar blue assay; format: cell-based; how it was run: as §2
[14] = system: Human immunodeficiency virus 1; assay: Antiviral activity against HIV1 clade F1 harboring mutant reverse transcriptase relative to HIV1 CNDO with wild type reverse transcriptase; format: functional
[15] = system: Human immunodeficiency virus 1; assay: Antiviral activity against HIV1 clade G harboring mutant reverse transcriptase relative to HIV1 CNDO with wild type reverse transcriptase; format: functional
[16] = system: Human immunodeficiency virus 1; assay: Antiviral activity against HIV1 isolate R8 harboring reverse transcriptase K103N mutant infected in human MT4 cells assessed as inhibition of viral replication after 72 hrs in presence of 10% FBS; format: functional; settings: Human immunodeficiency virus 1, isolate R8, MT4, 72 h; how it was run: as §4
[17] = Cytotoxicity against stationary-phase human macrophage after 24 to 72 hrs by alamar blue assay; format: cell-based; how it was run: as §2
[18] = system: Human immunodeficiency virus 1; assay: Antiviral activity against HIV1 isolate R8 harboring reverse transcriptase K103N and Y181C mutant infected in human MT4 cells assessed as inhibition of viral replication after 72 hrs in presence of 50% human serum; format: functional; settings: Human immunodeficiency virus 1, isolate R8, MT4, 72 h; how it was run: as §4
[19] = system: Human immunodeficiency virus 1; assay: Antiviral activity against HIV1 isolate R8 harboring reverse transcriptase Y181C mutant infected in human MT4 cells assessed as inhibition of viral replication after 72 hrs in presence of 50% human serum; format: functional; settings: Human immunodeficiency virus 1, isolate R8, MT4, 72 h; how it was run: as §4
[20] = system: Human immunodeficiency virus 1; assay: Antiviral activity against HIV1 clade D harboring mutant reverse transcriptase relative to HIV1 CNDO with wild type reverse transcriptase; format: functional
[21] = system: Human immunodeficiency virus 1; assay: Antiviral activity against HIV1 isolate R8 harboring reverse transcriptase L100I mutant relative to drug-sensitive HIV1 CNDO; format: functional; how it was run: as §3
[22] = system: Human immunodeficiency virus 1; assay: Antiviral activity against HIV1 isolate R8 harboring wild type reverse transcriptase infected in human MT4 cells assessed as inhibition of viral replication after 72 hrs in presence of 10% FBS; format: functional; settings: Human immunodeficiency virus 1, isolate R8, MT4, 72 h; how it was run: as §4
PBMC [23] = assay: Cytotoxicity against stationary-phase human PBMC after 24 to 72 hrs by alamar blue assay; format: cell-based; how it was run: as §2
[24] = system: Human immunodeficiency virus 1; assay: Antiviral activity against HIV1 isolate R8 harboring reverse transcriptase Y181C mutant infected in human MT4 cells assessed as inhibition of viral replication after 72 hrs in presence of 10% FBS; format: functional; settings: Human immunodeficiency virus 1, isolate R8, MT4, 72 h; how it was run: as §4
[25] = system: Human immunodeficiency virus 1; assay: Antiviral activity against HIV1 clade A harboring mutant reverse transcriptase relative to HIV1 CNDO with wild type reverse transcriptase; format: functional
[26] = system: Human immunodeficiency virus 1; assay: Ratio of EC95 for HIV1 isolate R8 harboring reverse transcriptase Y181C mutant in presence of 50% human serum to EC95 for HIV1 isolate R8 harboring reverse transcriptase Y181C mutant in presence of 10% FBS; format: functional; how it was run: as §1
[27] = system: Human immunodeficiency virus 1; assay: Antiviral activity against HIV1 clade C harboring mutant reverse transcriptase relative to HIV1 CNDO with wild type reverse transcriptase; format: functional
[28] = system: Human immunodeficiency virus 1; assay: Antiviral activity against HIV1 CRF01_AE harboring mutant reverse transcriptase relative to HIV1 CNDO with wild type reverse transcriptase; format: functional; how it was run: as §3
[29] = system: Human immunodeficiency virus 1; assay: Ratio of EC95 for HIV1 isolate R8 harboring wild type reverse transcriptase in presence of 50% human serum to EC95 for HIV1 isolate R8 harboring wild type reverse transcriptase in presence of 10% FBS; format: functional; how it was run: as §1
[30] = system: Human immunodeficiency virus 1; assay: Antiviral activity against NRTI-resistant HIV1 harboring mutant reverse transcriptase relative to HIV1 CNDO with wild type reverse transcriptase; format: functional; how it was run: as §3
[31] = system: Human immunodeficiency virus 1; assay: Ratio of EC95 for HIV1 isolate R8 harboring reverse transcriptase K103N mutant in presence of 50% human serum to EC95 for HIV1 isolate R8 harboring reverse transcriptase K103N mutant in presence of 10% FBS; format: functional; how it was run: as §1
PBMC [32] = assay: Cytotoxicity against activated human PBMC after 24 to 72 hrs by alamar blue assay; format: cell-based; how it was run: as §2
[33] = system: Human immunodeficiency virus 1; assay: Ratio of EC95 for HIV1 isolate R8 harboring reverse transcriptase K103N mutant in presence of 50% human serum to EC95 for HIV1 isolate R8 harboring wild type reverse transcriptase in presence of 50% human serum; format: functional; how it was run: as §1
[34] = Cytotoxicity against stationary-phase human monocyte after 24 to 72 hrs by alamar blue assay; format: cell-based; how it was run: as §2
[35] = system: Human immunodeficiency virus 1; assay: Ratio of EC95 for HIV1 isolate R8 harboring reverse transcriptase K103N and Y181C mutant in presence of 50% human serum to EC95 for HIV1 isolate R8 harboring reverse transcriptase K103N and Y181C mutant in presence of 10% FBS; format: functional; how it was run: as §1
[36] = system: Human immunodeficiency virus 1; assay: Ratio of EC95 for HIV1 isolate R8 harboring reverse transcriptase K103N and Y181C mutant in presence of 50% human serum to EC95 for HIV1 isolate R8 harboring wild type reverse transcriptase in presence of 50% human serum; format: functional; how it was run: as §1
[37] = Cytotoxicity against stationary-phase human CD4+ T cells after 24 to 72 hrs by alamar blue assay; format: cell-based; settings: T-cell; how it was run: as §2
[38] = system: Human immunodeficiency virus 1; assay: Antiviral activity against PI-resistant HIV1 harboring mutant reverse transcriptase relative to HIV1 CNDO with wild type reverse transcriptase; format: functional; how it was run: as §3
[39] = system: Human immunodeficiency virus 1; assay: Selectivity ratio of IC50 for HIV1 isolate R8 reverse transcriptase Y181C mutant to IC50 for HIV1 isolate R8 reverse transcriptase
HL-60 = assay: Cytotoxicity against human HL60 cells after 24 to 72 hrs by alamar blue assay; format: cell-based; how it was run: as §2
[40] = system: Human immunodeficiency virus 1; assay: Antiviral activity against HIV1 isolate R8 harboring wild type reverse transcriptase infected in human MT4 cells assessed as inhibition of viral replication after 72 hrs in presence of 50% human serum; format: functional; settings: Human immunodeficiency virus 1, isolate R8, MT4, 72 h; how it was run: as §4
[41] = system: Human immunodeficiency virus 1; assay: Antiviral activity against HIV1 isolate R8 harboring reverse transcriptase K103N and Y181C mutant infected in human MT4 cells assessed as inhibition of viral replication after 72 hrs in presence of 10% FBS; format: functional; settings: Human immunodeficiency virus 1, isolate R8, MT4, 72 h; how it was run: as §4
[42] = system: Human immunodeficiency virus 1; assay: Antiviral activity against HIV1 isolate R8 harboring reverse transcriptase V106A, G190A and F227L mutant relative to drug-sensitive HIV1 CNDO; format: functional; how it was run: as §3
[43] = system: Human immunodeficiency virus 1; assay: Antiviral activity against HIV1 CRF02_AG harboring mutant reverse transcriptase relative to HIV1 CNDO with wild type reverse transcriptase; format: functional; how it was run: as §3

SMILES: N#Cc1cc(Cl)cc(Oc2cc(OCc3n[nH]c4nc(N)ccc34)ccc2Cl)c1
- fold change (FC) [1]: 6
- fold change (FC) [2]: 1.25
- EC50 [3]: > 3 µM
- fold change (FC) [4]: > 100
- fold change (FC) [5]: 5
- EC50 (MT4): > 3 µM
- fold change (FC) [6]: 1.15
- Activity (Plasma): 96.5%
- fold change (FC) [7]: 0.18
- EC50 [8]: > 3 µM
- fold change (FC) [9]: 0.22
- fold change (FC) [10]: 2
- EC95 [11]: 0.058 µM
- EC50 [12]: > 3 µM
- EC50 [13]: > 3 µM
- fold change (FC) [14]: 0.72
- fold change (FC) [15]: 0.58
- EC95 [16]: 0.013 µM
- EC50 [17]: > 3 µM
- EC95 [18]: 0.447 µM
- EC95 [19]: 0.184 µM
- fold change (FC) [20]: 0.56
- fold change (FC) [21]: 0.9
- EC95 [22]: 0.0044 µM
- EC50 (PBMC [23]): > 3 µM
- EC95 [24]: 0.03 µM
- fold change (FC) [25]: 0.73
- fold change (FC) [26]: 4
- fold change (FC) [27]: 1.07
- fold change (FC) [28]: 0.9
- fold change (FC) [29]: 4
- fold change (FC) [30]: 0.3
- fold change (FC) [31]: 4
- EC50 (PBMC [32]): > 3 µM
- fold change (FC) [33]: 2
- EC50 [34]: > 3 µM
- fold change (FC) [35]: 4
- fold change (FC) [36]: 15
- EC50 [37]: > 3 µM
- fold change (FC) [38]: 0.84
- fold change (FC) [39]: 2
- EC50 (HL-60): > 3 µM
- EC95 [40]: 0.029 µM
- EC95 [41]: 0.128 µM
- fold change (FC) [42]: > 100
- fold change (FC) [43]: 0.92
